ChEMBL document CHEMBL1155457, “Discovery of the dual orexin receptor antagonist [(7R)-4-(5-chloro-1,3-benzoxazol-2-yl)-7-methyl-1,4-diazepan-1-yl][5-methyl-2-(2H-1,2,3-triazol-2-yl)phenyl]methanone (MK-4305) for the treatment of insomnia” (J Med Chem, 2010)
Activity calls are given as the source filed them. No cut-off for these calls is given here.

What was measured:
[1] = Lipophilicity, log P of the compound; format: physicochemical; details: octanol/water
Rattus norvegicus [2] = assay: Antiinsomnic activity in Sprague-Dawley rat assessed as decrease in active wake duration at 10 mg/kg/day, po […]; format: functional, organism-based
Method in brief: (§1)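 Rats carried telemetry implants recording ECoG/EMG (sampled at 500 Hz) and had recovered at least 2 weeks after surgery. They were on a 12:12 light cycle with lights off at 04:00. After 2 days of vehicle habituation, four rats were dosed by oral gavage in 20% aqueous TPGS at 09:00, 5 h into the active phase. The design was a one-week crossover against vehicle. Recording ran 23 h; stages were auto-scored in 30-min bins, averaged over 7 days and compared by mixed-model ANOVA at each time point.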

Rattus norvegicus [3] = assay: Antiinsomnic activity in Sprague-Dawley rat assessed as increase in rapid-eye movement at 10 mg/kg/day, po measured with 3 to 4 hrs post last dose; format: functional, organism-based; method in brief: as §1
Rattus norvegicus [4] = assay: Antiinsomnic activity in Sprague-Dawley rat assessed as increase in delta sleep duration at 10 mg/kg/day, po measured with 3 to 4 hrs post last dose; format: functional, organism-based; method in brief: as §1
Rattus norvegicus [5] = assay: Antiinsomnic activity in Sprague-Dawley rat assessed as decrease in light sleep duration at 10 mg/kg/day, po measured with 3 to 4 hrs post last dose; format: functional, organism-based; method in brief: as §1
[6] = Drug level in Sprague-Dawley rat plasma at 10 mg/kg/day, po after 1 hr; format: ADME, organism-based; parameters: route oral; details: read-out: Drug uptake
[7] = Drug level in Sprague-Dawley rat CSF at 10 mg/kg/day, po after 1 hr; format: ADME, organism-based, Cerebrospinal fluid; parameters: route oral; details: read-out: Drug uptake
[8] = Fraction unbound in rat plasma; format: ADME, cell-free
[9] = Clearance in dog at 0.5 mg/kg, iv; format: ADME, organism-based, Canis lupus familiaris; parameters: dose 0.5 mg/kg, route intravenous; details: in vivo
Method in brief: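 Dogs received an IV dose with DMSO as vehicle (n = 3). Clearance was derived from plasma pharmacokinetics.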

[10] = Oral bioavailability in dog at 3 mg/kg; format: ADME, organism-based, Canis lupus familiaris; details: in vivo
[11] = Oral bioavailability in rat at 10 mg/kg; format: ADME, organism-based; details: in vivo
[12] = Clearance in rat at 10 mg/kg, iv; format: ADME, organism-based; parameters: dose 10 mg/kg, route intravenous; details: in vivo
[13] = biological target: T1, Orexin/Hypocretin receptor type 1 (Homo sapiens, UniProt O43613); assay: Displacement of [3H](S)-N-(biphenyl-2-yl)-1-(2-(1-methyl-1H-benzo[d]imidazol-2-ylthio)acetyl)pyrrolidine-2-carboxamide from human OX1R expressed in CHO cells after 3 hrs by scintillation counting; format: cell-based
T1 sequence (O43613 whole entry): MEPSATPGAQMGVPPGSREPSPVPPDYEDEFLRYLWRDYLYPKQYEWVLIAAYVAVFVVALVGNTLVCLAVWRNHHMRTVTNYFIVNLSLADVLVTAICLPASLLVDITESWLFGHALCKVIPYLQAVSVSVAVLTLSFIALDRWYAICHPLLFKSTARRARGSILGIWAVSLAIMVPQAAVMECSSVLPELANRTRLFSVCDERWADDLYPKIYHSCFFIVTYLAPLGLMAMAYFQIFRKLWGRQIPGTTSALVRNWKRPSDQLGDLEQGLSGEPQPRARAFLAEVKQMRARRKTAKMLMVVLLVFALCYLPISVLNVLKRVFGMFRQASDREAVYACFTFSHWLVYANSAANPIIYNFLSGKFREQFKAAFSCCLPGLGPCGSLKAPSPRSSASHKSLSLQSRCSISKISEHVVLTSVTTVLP

[14] = biological target: T1, Orexin/Hypocretin receptor type 1; assay: Displacement of [3H]N-cyclobutyl-5-methyl-N-(2-(1-methyl-1H-benzo[d]imidazol-2-ylthio)ethyl)-2-(2H-1,2,3-triazol-2-yl)benzamide from human OX1R expressed in CHO cells after 20 hrs by scintillation counting; format: cell-based
Orexin receptor type 2 [15] = biological target: T2, Orexin receptor type 2 (Homo sapiens, UniProt O43614); assay: Displacement of [3H](S)-N-(2-(1H-pyrrol-1-yl)phenyl)-1-(2-(1-methyl-1H-benzo[d]imidazol-2-ylthio)acetyl)pyrrolidine-2-carboxamide from human OX2R expressed in CHO cells after 3 hrs by scintillation counting; format: cell-based
T2 sequence (O43614 whole entry): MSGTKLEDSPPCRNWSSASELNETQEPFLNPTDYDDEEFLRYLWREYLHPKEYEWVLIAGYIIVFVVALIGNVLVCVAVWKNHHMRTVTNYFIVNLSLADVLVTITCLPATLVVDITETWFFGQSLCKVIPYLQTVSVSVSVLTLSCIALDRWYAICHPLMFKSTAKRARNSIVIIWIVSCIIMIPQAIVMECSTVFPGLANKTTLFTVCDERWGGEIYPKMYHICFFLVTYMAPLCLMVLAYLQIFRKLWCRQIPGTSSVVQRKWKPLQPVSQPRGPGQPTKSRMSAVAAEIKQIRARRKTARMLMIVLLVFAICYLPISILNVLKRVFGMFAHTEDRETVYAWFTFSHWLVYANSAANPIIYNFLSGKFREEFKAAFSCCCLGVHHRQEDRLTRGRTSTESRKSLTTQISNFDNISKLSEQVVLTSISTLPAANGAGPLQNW

[16] = biological target: T1, Orexin/Hypocretin receptor type 1; assay: Antagonist activity at human OX1R expressed in CHO cells assessed as inhibition of orexin-A-induced intracellular calcium mobilization after 5 mins by FLIPR assay; format: functional, cell-based
Orexin receptor type 2 [17] = biological target: T2, Orexin receptor type 2; assay: Antagonist activity at human OX2R expressed in CHO cells assessed as inhibition of orexin-A-induced intracellular calcium mobilization after 5 mins by FLIPR assay; format: functional, cell-based
Liver microsomes = assay: Idiosyncratic toxicity in human liver microsomes assessed GSH-derived reactive electrophilic adduct formation at 10 uM after 60 mins by UPLC/HRMS analysis relative to labetalol; parameters: species or system Microsome; details: 1 h
Method in brief: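 Pooled human liver microsomes (1 mg/mL protein) were incubated 60 min at 37 °C in 100 mM potassium phosphate pH 7.4. The mix held 10 μM compound, 1 mM MgCl2, 1 mM EDTA, 5 mM GSH and 1 mM NADPH. After quenching, GSH adducts were detected by UPLC/HRMS. Summed adduct peak areas were divided by the labetalol internal-standard area.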

[18] = Volume of distribution at steady state in rat at 2 mg/kg, iv; format: ADME, organism-based; parameters: dose 2 mg/kg, route intravenous; details: in vivo, read-out: Vdss
Method in brief: (§2)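 IV PK in DMSO vehicle: rat at 2 mg/kg, dog at 0.5 mg/kg. Clearance, Vd_ss and terminal half-life were derived from plasma levels.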

[19] = Terminal half life in rat at 2 mg/kg, iv; format: ADME, organism-based; parameters: dose 2 mg/kg, route intravenous; details: in vivo, read-out: beta t1/2 (converted); method in brief: as §2
[20] = AUC in rat at 100 mg/kg, po; format: ADME, organism-based; parameters: dose 100 mg/kg, route oral; details: plasma
Method in brief: (§3)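 Rats dosed orally by gavage as the HCl salt in 20% TPGS. Plasma drug levels were followed to give AUC, Cmax and oral bioavailability.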

[21] = Cmax in rat at 100 mg/kg, po; format: ADME, organism-based; parameters: dose 100 mg/kg, route oral; details: in vivo; method in brief: as §3
[22] = Oral bioavailability in rat at 100 mg/kg; format: ADME, organism-based; details: in vivo; method in brief: as §3
[23] = Volume of distribution at steady state in dog at 0.5 mg/kg, iv; format: ADME, organism-based, Canis lupus familiaris; parameters: dose 0.5 mg/kg, route intravenous; details: in vivo, read-out: Vdss; method in brief: as §2
[24] = Terminal half life in dog at 0.5 mg/kg, iv; format: ADME, organism-based, Canis lupus familiaris; parameters: dose 0.5 mg/kg, route intravenous; details: in vivo, read-out: beta t1/2 (converted); method in brief: as §2
[25] = AUC in dog at 3 mg/kg, po; format: ADME, organism-based, Canis lupus familiaris; parameters: dose 3 mg/kg, route oral; details: plasma
[26] = Cmax in dog at 3 mg/kg, po; format: ADME, organism-based, Canis lupus familiaris; parameters: dose 3 mg/kg, route oral; details: in vivo

clearance [9] [mL/min/kg] | bioavailability [10] [%] | Ki [13] [nM] | Ki [14] [nM] | Ki (Orexin receptor type 2 [15]) [nM] | IC50 [16] [nM] | IC50 (Orexin receptor type 2 [17]) [nM] | Structure (SMILES) | Activity (Rattus norvegicus [2]) | Activity (Rattus norvegicus [3]) | Activity (Rattus norvegicus [4]) | Activity (Rattus norvegicus [5]) | Ratio (Liver microsomes) | other results
 |  | 54 | 54 | 8.5 |  |  | C[C@H]1CCN(c2ncc3ccccc3n2)CCN1C(=O)c1ccccc1-n1nccn1 |  |  |  |  |  | 
4.9 | 15 | 1.8 | 1.8 | 0.25 | 28 | 32 | C[C@@H]1CCN(c2cnc3cc(F)c(F)cc3n2)CCN1C(=O)c1ccccc1-n1nccn1 |  |  |  |  | 3.7 | 

The remaining lines, values behind:

Structure (SMILES) | clearance [9] [mL/min/kg] | bioavailability [10] [%] | Ki [13] [nM] | Ki [14] [nM] | Ki (Orexin receptor type 2 [15]) [nM] | IC50 [16] [nM] | IC50 (Orexin receptor type 2 [17]) [nM] | Activity (Rattus norvegicus [2]) | Activity (Rattus norvegicus [3]) | Activity (Rattus norvegicus [4]) | Activity (Rattus norvegicus [5]) | Ratio (Liver microsomes) | other results
Cc1ccc(-n2nccn2)c(C(=O)N2CCN(c3ncc4cc(F)ccc4n3)CC[C@H]2C)c1 | 5.2 | 37 |  |  |  |  |  | Active | Active | Active | Active |  | logP [1]: 3; concentration at 1 h [6]: 20 nM; concentration at 1 h [7]: 1000 nM; fraction unbound [8]: 0.03; bioavailability [11]: 47%; clearance [12]: 33 mL/min/kg
C[C@@H]1CCN(c2ncc3ccccc3n2)CCN1C(=O)c1ccccc1-n1nccn1 | 6.4 |  | 6.2 | 6.2 | 0.47 | 26 | 18 |  |  |  |  |  | 
Cc1ccc(-n2nccn2)c(C(=O)N2CCCN(c3ncc4ccccc4n3)CC2)c1 | 11.6 |  |  |  | 0.59 |  |  | Active | Active | Active | Active | 5 | Vd [18]: 1.08 L/kg; half-life [19]: 21 min; AUC [20]: 1.5 µM·h; Cmax [21]: 650 nM; bioavailability [22]: 2%; Vd [23]: 0.86 L/kg; half-life [24]: 76.8 min; AUC [25]: 1.81 µM·h; Cmax [26]: 1440 nM
